Test results published in PubChem BioAssay AID624398 (The Scripps Research Institute Molecular Screening Center, 2012).
Activity calls are given as the source filed them.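 The calls were made as follows: active = estrogen-induced reporter signal reduced by at least 20%; inactive = reduction of reporter signal under 20%.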

Columns and labels:
[1] = suppression of estradiol-induced ERE reporter expression – BG1Luc4E2 ovarian carcinoma cells, luminescence, set 2, counter-screen for AHR activator project, late-stage follow-up (AID 624398); conditions: BG1Luc4E2 ERE-luciferase, estradiol-induced, luminescence, 24 h; at 10 µM; stronger effect = higher value
Summary of the method: (§1)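 Assay system: 2xERE luciferase reporter | Also added: 1 nM estradiol | Compound dosing: Single 10 µM dose or series up to 100 µM nominal | Schedule: 24 h exposure at 37 °C | Technique: Luminescence after lysis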

[2] = system: BG1Luc4E2 ERE-luciferase, estradiol-induced, luminescence, 24 h; test: as above
Summary of the method: as §1

Structure (SMILES)	inhibition [1]	IC50 [2] [µM]
Cc1cc(Nc2ccc(F)cc2)nc(N)n1	15.8% (inactive)	
CN(Cc1cc(-c2cccs2)n[nH]1)Cc1coc2ccccc2c1=O	-31.1% (inactive)	
Cc1cc(Br)cc(C)c1Nc1ccnc(Nc2ccc(C#N)cc2)n1	92.9%	
Cc1csc(SCC(=O)Nc2ccccn2)n1	12.2% (inactive)	
COc1ccc(Nc2cc(Cl)nc(N)n2)cc1	-52.4% (inactive)	
Cc1cccc(NC(=O)c2cc(-c3ccc(C)cc3O)n[nH]2)c1	-95.6% (inactive)	
Nc1nc(Cl)cc(Nc2ccc(Oc3ccccc3)cc2)n1	-6.3% (inactive)	
Cc1ccc(-c2cc(-c3ccc(F)cc3)n[nH]2)c(O)c1		20
Cc1ccc(O)c(-c2cc(-c3ccccc3Cl)[nH]n2)c1	66.3%	
COc1ccc(-c2cc(-c3ccc(C)cc3O)[nH]n2)cc1	40.9%	
COc1ccc(NC(=O)c2ccc(C(=O)Nc3ccc(OC)cc3OC)nc2)c(OC)c1	19.4% (inactive)	
COc1ccc(O)c(-c2cc(-c3cccs3)[nH]n2)c1	43.1%	
COc1ccc(Cl)cc1NC(=O)c1ccc(C(=O)Nc2cc(Cl)ccc2OC)nc1	79.6%	
COc1ccc(Nc2cc(Cl)nc(N)n2)cc1OC	-18.4% (inactive)	
Cc1cccc(C)c1NC(=O)c1ccc(C(=O)Nc2c(C)cccc2C)nc1	-12.6% (inactive)	
O=C(CSc1nc2ccccc2s1)Nc1ccccn1	79%	
Cc1ccnc(NC(=O)CSc2nc3ccccc3s2)c1	16.1% (inactive)	
Cc1ccc(NC(=O)c2ccc(C(=O)Nc3ccc(C)cc3C)nc2)c(C)c1	33.6%	
CCOC(=O)c1c(C)nn(-c2cc(Cl)ccc2Cl)c1C	29%	
O=C(CSc1nc(-c2ccc(F)cc2)cs1)Nc1ccccn1	-26.7% (inactive)	
O=C(CSc1nc2ccccc2s1)Nc1ccc(Cl)cn1	38.8%	
Cc1ccc(-c2cc(-c3ccc(Cl)cc3)n[nH]2)c(O)c1		30
Nc1nc(Cl)cc(Nc2ccccc2F)n1	8% (inactive)	
CCOc1ccccc1NC(=O)c1ccc(C(=O)Nc2ccccc2OCC)nc1	-45.6% (inactive)	
